In ChEMBL document CHEMBL1145903, “Defining the molecular requirements for the selective delivery of polyamine conjugates into cells containing active polyamine transporters” (J Med Chem, 2003):

Tests used:
[1] = Ratio of IC50 value determined in L1210 cell lines to the IC50 value determined in DFMO treated L1210 cell lines was evaluated; format: functional
[2] = Ratio of IC50 value determined in CHO-MG cell lines to the IC50 value determined in CHO cell lines was evaluated
[3] = system: CHO (Chinese hamster); assay: Cytotoxicity in CHO cell lines; details: Cricetulus griseus
[4] = system: L1210; assay: Cytotoxicity in DFMO treated L1210 cell lines; format: functional, cell-based; details: Mus musculus
Method in brief: (§1)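 L1210 murine leukemia cells, early to mid log phase, in RPMI with 10% FCS, glutamine, antibiotics and 2 mM aminoguanidine at 37 °C, 5% CO2. Cells were seeded at 5 × 10^4 cells/mL with drug added at seeding. For line 3, DFMO at 5 mM was present in the medium from drug addition. After 48 h of exposure, growth was read as MTT formazan absorbance at 540 nm.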

[5] = system: CHO-MG (Chinese hamster); assay: Cytotoxicity in CHO-MG cell lines; details: Cricetulus griseus
[6] = system: L1210; assay: Cytotoxicity in L1210 cell lines; format: functional, cell-based; details: Mus musculus; method in brief: as §1

| SMILES | Ratio [1] | Ratio [2] | IC50 [3] | IC50 [4] | IC50 [5] | IC50 [6] |
| --- | --- | --- | --- | --- | --- | --- |
| Cl.Cl.NCCOCCOCCNCc1c2ccccc2cc2ccccc12 | 0.7 | 1.3 | 12.6 µM | 17 µM | 15.9 µM | 11.3 µM |
| Cl.Cl.NCCCCCCCCNCc1c2ccccc2cc2ccccc12 | 0.7 | 1 | 4.9 µM | 4.6 µM | 4.9 µM | 3 µM |
| Cl.NCCCCNCCCCNCc1cccc2ccccc12 | 1.1 |  | 0.6 µM |  | > 100 µM |  |
| Cl.NCCCCNCCCCNCc1c2ccccc2cc2ccccc12 | 2 |  | 0.45 µM |  | 66.7 µM |  |
| Cl.NCCCCNCCCCNCc1ccccc1 | 0.1 |  |  | 421 µM |  |  |
| Cl.NCCCCNCCCCNCc1ccc2ccc3cccc4ccc1c2c34 | 1.1 |  | 0.46 µM | 0.36 µM | 15.5 µM |  |
| Cl.NCCCNCCCCNCc1c2ccccc2cc2ccccc12 | 2 | 24 | 0.4 µM |  | 9.5 µM |  |
| Cl.NCC(O)CNCCCCNCc1c2ccccc2cc2ccccc12 (stereo unspecified) | 0.7 | 1 | 9.1 µM | 2.3 µM | 9.5 µM | 1.5 µM |
| CCCCNCc1c2ccccc2cc2ccccc12.Cl | 0.7 |  | 10.5 µM |  | 11.2 µM |  |
| Cl.Cl.NCCCCNCc1c2ccccc2cc2ccccc12 | 0.7 |  | 7.7 µM |  | 7.6 µM |  |
| Cl.NC1CCC(NCCCCNCc2c3ccccc3cc3ccccc23)CC1 (stereo unspecified) | 1.4 | 7 | 2.5 µM | 0.7 µM | 17.4 µM | 1 µM |
